{"source": "paper PMC6218153", "about": "(Journal of Alzheimer's Disease Reports, 2018)", "test": "PK study in plasma and CSF after single IV, SC or IN dose", "type": "in vivo, rat", "procedure,_shortened": "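Cannulated rats (jugular vein, intracisternal; n = 6/route) received a single dose in PBS: IV or SC ~11 mg/kg over 1 min, or IN ~5.5 mg/kg, 10 μL per nostril at 6-min intervals over 18 min. K2EDTA plasma was taken pre-dose to 165 min and CSF pre-dose to 150/180 min. LC/MS/MS (ESI+, 1007.55 > 876.35) with noncompartmental PK; CL = Dose/AUC. CSF ratio = dose-normalised CSF AUC relative to IV.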", "key": {"[1]": {"settings": "rat, in vivo, 5.5 mg/kg, IN 5.5 mg/kg, CSF"}, "[2]": {"settings": "rat, in vivo, inhaled or intranasal, 5.5 mg/kg, IN 5.5 mg/kg, plasma"}, "[3]": {"settings": "rat, in vivo, sc, 11 mg/kg, SC 11 mg/kg, CSF"}, "[4]": {"settings": "rat, in vivo, sc, 11 mg/kg, SC 11 mg/kg, plasma"}}, "note": "Where no end group is shown, it is not given here.", "data": [{"sequence": "DEEEDEEL [P8, DEEEDEEL]", "values": [{"measurement": "P8 concentration in plasma", "setting": "IV 11.0 mg/kg single dose, 110 min, Rat 2", "value": 36.4, "unit": "ng/mL"}, {"measurement": "P8 concentration in plasma", "setting": "IV 11.0 mg/kg single dose, 110 min, Rat 3", "value": 39.8, "unit": "ng/mL"}, {"measurement": "P8 concentration in plasma", "setting": "IV 11.0 mg/kg single dose, 130 min, Rat 1", "value": 42.0, "unit": "ng/mL"}, {"measurement": "P8 concentration in plasma", "setting": "IV 11.0 mg/kg single dose, 130 min, Rat 2", "value": 18.3, "unit": "ng/mL"}, {"measurement": "P8 concentration in plasma", "setting": "IV 11.0 mg/kg single dose, 130 min, Rat 3", "value": 20.7, "unit": "ng/mL"}, {"measurement": "P8 concentration in CSF", "setting": "IV 11.0 mg/kg single dose, 150 min, Rat 1", "value": 4.88, "unit": "ng/mL"}, {"measurement": "P8 concentration in CSF", "setting": "IV 11.0 mg/kg single dose, 150 min, Rat 2", "value": 4.30, "unit": "ng/mL"}, {"measurement": "P8 concentration in CSF", "setting": "IV 11.0 mg/kg single dose, 150 min, Rat 3", "value": 3.57, "unit": "ng/mL"}, {"measurement": "P8 concentration in plasma", "setting": "IV 11.0 mg/kg single dose, 165 min, Rat 1", "value": 18.9, "unit": "ng/mL"}, {"measurement": "P8 concentration in plasma", "setting": "IV 11.0 mg/kg single dose, 165 min, Rat 3", "value": 9.72, "unit": "ng/mL"}, {"measurement": "P8 concentration in CSF", "setting": "IV 11.0 mg/kg single dose, 180 min, Rat 1", "value": 4.11, "unit": "ng/mL"}, {"measurement": "P8 concentration in CSF", "setting": "IV 11.0 mg/kg single dose, 180 min, Rat 3", "value": 1.06, "unit": "ng/mL"}, {"measurement": "P8 concentration in CSF", "setting": "SC 11.0 mg/kg single dose, 10 min, Rat 1", "value": 7.06, "unit": "ng/mL"}, {"measurement": "P8 concentration in CSF", "setting": "SC 11.0 mg/kg single dose, 10 min, Rat 2", "value": 22.6, "unit": "ng/mL"}, {"measurement": "P8 concentration in CSF", "setting": "SC 11.0 mg/kg single dose, 10 min, Rat 3", "value": 1.75, "unit": "ng/mL"}, {"measurement": "P8 concentration in CSF", "setting": "SC 11.0 mg/kg single dose, 30 min, Rat 1", "value": 25.2, "unit": "ng/mL"}, {"measurement": "P8 concentration in CSF", "setting": "SC 11.0 mg/kg single dose, 30 min, Rat 2", "value": 12.8, "unit": "ng/mL"}, {"measurement": "P8 concentration in CSF", "setting": "SC 11.0 mg/kg single dose, 30 min, Rat 3", "value": 8.03, "unit": "ng/mL"}, {"measurement": "P8 concentration in CSF", "setting": "SC 11.0 mg/kg single dose, 60 min, Rat 1", "value": 26.5, "unit": "ng/mL"}, {"measurement": "P8 concentration in CSF", "setting": "SC 11.0 mg/kg single dose, 60 min, Rat 2", "value": 17.1, "unit": "ng/mL"}, {"measurement": "P8 concentration in CSF", "setting": "SC 11.0 mg/kg single dose, 60 min, Rat 3", "value": 10.3, "unit": "ng/mL"}, {"measurement": "P8 concentration in plasma", "setting": "SC 11.0 mg/kg single dose, 70 min, Rat 2", "value": "4,150 ng/mL"}, {"measurement": "P8 concentration in plasma", "setting": "SC 11.0 mg/kg single dose, 70 min, Rat 3", "value": "1,220 ng/mL"}, {"measurement": "P8 concentration in plasma", "setting": "SC 11.0 mg/kg single dose, 90 min, Rat 1", "value": "2,600 ng/mL"}, {"measurement": "P8 concentration in plasma", "setting": "SC 11.0 mg/kg single dose, 90 min, Rat 2", "value": "3,570 ng/mL"}, {"measurement": "P8 concentration in plasma", "setting": "SC 11.0 mg/kg single dose, 90 min, Rat 3", "value": 908, "unit": "ng/mL"}, {"measurement": "P8 concentration in CSF", "setting": "SC 11.0 mg/kg single dose, 100 min, Rat 1", "value": 21.6, "unit": "ng/mL"}, {"measurement": "P8 concentration in CSF", "setting": "SC 11.0 mg/kg single dose, 100 min, Rat 2", "value": 16.3, "unit": "ng/mL"}, {"measurement": "P8 concentration in CSF", "setting": "SC 11.0 mg/kg single dose, 100 min, Rat 3", "value": 8.31, "unit": "ng/mL"}, {"measurement": "P8 concentration in plasma", "setting": "SC 11.0 mg/kg single dose, 110 min, Rat 1", "value": "2,120 ng/mL"}, {"measurement": "P8 concentration in plasma", "setting": "SC 11.0 mg/kg single dose, 110 min, Rat 2", "value": "2,410 ng/mL"}, {"measurement": "P8 concentration in plasma", "setting": "SC 11.0 mg/kg single dose, 110 min, Rat 3", "value": 804, "unit": "ng/mL"}, {"measurement": "P8 concentration in plasma", "setting": "SC 11.0 mg/kg single dose, 130 min, Rat 1", "value": "1,870 ng/mL"}, {"measurement": "P8 concentration in plasma", "setting": "SC 11.0 mg/kg single dose, 130 min, Rat 2", "value": "3,030 ng/mL"}, {"measurement": "P8 concentration in plasma", "setting": "SC 11.0 mg/kg single dose, 130 min, Rat 3", "value": 619, "unit": "ng/mL"}, {"measurement": "P8 concentration in CSF", "setting": "SC 11.0 mg/kg single dose, 150 min, Rat 1", "value": 11.8, "unit": "ng/mL"}, {"measurement": "P8 concentration in CSF", "setting": "SC 11.0 mg/kg single dose, 150 min, Rat 2", "value": 10.7, "unit": "ng/mL"}, {"measurement": "P8 concentration in CSF", "setting": "SC 11.0 mg/kg single dose, 150 min, Rat 3", "value": 5.71, "unit": "ng/mL"}, {"measurement": "P8 concentration in plasma", "setting": "SC 11.0 mg/kg single dose, 165 min, Rat 1", "value": "1,010 ng/mL"}, {"measurement": "P8 concentration in plasma", "setting": "SC 11.0 mg/kg single dose, 165 min, Rat 2", "value": "1,600 ng/mL"}, {"measurement": "P8 concentration in plasma", "setting": "SC 11.0 mg/kg single dose, 165 min, Rat 3", "value": 356, "unit": "ng/mL"}, {"measurement": "mean plasma exposure, SC relative to IN, corrected for dose", "setting": "rat", "value": 25, "unit": "fold"}, {"measurement": "percent of dose absorbed, SC relative to IN", "setting": "rat", "value": 25, "unit": "fold"}, {"measurement": "ratio or relative % F across the blood-brain barrier, % of the plasma concentrations", "setting": "rat", "value": "< 1", "unit": "%"}, {"measurement": "CSF Ratio (dose normalized CSF AUC of route / of IV dose)", "setting": "rat, IN 5.5 mg/kg", "value": "0.10±0.092"}, {"measurement": "Plasma: CSF Ratio (AUC)", "setting": "rat, IN 5.5 mg/kg", "value": "0.041±0.041"}, {"measurement": "Plasma: CSF Ratio (Cmax)", "setting": "rat, IN 5.5 mg/kg", "value": "0.064±0.093"}, {"measurement": "Tmax", "setting": "rat, IN 5.5 mg/kg, CSF", "value": "27 ± 29", "unit": "min"}, {"measurement": "CSF exposure as % of plasma exposure", "setting": "rat, IV", "value": "about 0.5%"}, {"measurement": "Plasma: CSF Ratio (AUC)", "setting": "rat, IV 11 mg/kg", "value": "0.0052±0.0015"}, {"measurement": "peak CSF Cmax", "setting": "rat, IV 11 mg/kg, CSF, at the 10-min time point (first time point)", "value": 65.6, "unit": "ng/mL"}, {"measurement": "t1/2", "setting": "rat, IV 11 mg/kg, plasma, terminal, 11 mg/kg", "value": "21.9 ± 8.18", "unit": "min"}, {"measurement": "clearance as share of hepatic liver blood flow", "setting": "rat, IV, based on a 70 mL/min/kg estimate", "value": "about 25%"}, {"measurement": "CSF exposure as % of plasma exposure", "setting": "rat, SC", "value": "about 0.5%"}, {"measurement": "CSF Ratio (dose normalized CSF AUC of route / of IV dose)", "setting": "rat, SC 11 mg/kg", "value": "0.72±0.29"}, {"measurement": "Plasma: CSF Ratio (AUC)", "setting": "rat, SC 11 mg/kg", "value": "0.0055±0.00054"}, {"measurement": "Plasma: CSF Ratio (Cmax)", "setting": "rat, SC 11 mg/kg", "value": "0.0037±0.0005"}, {"measurement": "AUC", "setting": "[1]", "value": 5.5, "unit": "ng·h/mL"}, {"measurement": "Cmax", "setting": "[1]", "value": "12.4 ± 17.7", "unit": "ng/mL"}, {"measurement": "Tmax", "setting": "rat, in vivo, 5.5 mg/kg, Tmax, IN 5.5 mg/kg, CSF", "value": 26.7, "unit": "min"}, {"measurement": "bioavailability", "setting": "rat, in vivo, inhaled or intranasal, 5.5 mg/kg", "value": "2.8 ± 0.88", "unit": "%"}, {"measurement": "AUC", "setting": "[2]", "value": 146, "unit": "ng·h/mL"}, {"measurement": "Cmax", "setting": "[2]", "value": "197 ± 62.7", "unit": "ng/mL"}, {"measurement": "Tmax", "setting": "rat, in vivo, inhaled or intranasal, 5.5 mg/kg, Tmax, IN 5.5 mg/kg, plasma", "value": 5, "unit": "min"}, {"measurement": "Vd", "setting": "rat, in vivo, iv, 11 mg/kg", "value": "0.546 ± 0.306", "unit": "L/kg"}, {"measurement": "clearance", "setting": "rat, in vivo, iv, 11 mg/kg", "value": "17.6 ± 5.65", "unit": "mL/min/kg"}, {"measurement": "AUC", "setting": "rat, in vivo, iv, 11 mg/kg, IV 11 mg/kg, CSF", "value": 54.5, "unit": "ng·h/mL"}, {"measurement": "AUC", "setting": "rat, in vivo, iv, 11 mg/kg, IV 11 mg/kg, plasma", "value": 11300, "unit": "ng·h/mL"}, {"measurement": "half-life", "setting": "rat, in vivo, iv, 11 mg/kg, t1/2, rat, IV 11 mg/kg, plasma, terminal", "value": "22 ± 8.2", "unit": "min"}, {"measurement": "bioavailability", "setting": "rat, in vivo, sc, 11 mg/kg", "value": "65 ± 21", "unit": "%"}, {"measurement": "AUC", "setting": "[3]", "value": 39.7, "unit": "ng·h/mL"}, {"measurement": "AUC", "setting": "[4]", "value": 7380, "unit": "ng·h/mL"}, {"measurement": "Cmax", "setting": "[3]", "value": "19.8 ± 8.46", "unit": "ng/mL"}, {"measurement": "Cmax", "setting": "[4]", "value": 5390, "unit": "ng/mL"}, {"measurement": "Tmax", "setting": "rat, in vivo, sc, 11 mg/kg, Tmax, SC 11 mg/kg, CSF", "value": 43, "unit": "min"}, {"measurement": "Tmax", "setting": "rat, in vivo, sc, 11 mg/kg, Tmax, SC 11 mg/kg, plasma", "value": 25, "unit": "min"}]}]}
